# Measured values published in ChEMBL document CHEMBL1177893, “Evaluation of labdane derivatives as potential anti-inflammatory agents” (Eur J Med Chem, 2010).
# Active and inactive are the calls of the source. The rule behind the calls is not given here.
# Key:
# [1] = Cytotoxicity against LPS-stimulated mouse RAW264.7 cells assessed as cell viability at 1 uM after 24 hrs by MTT assay; assay type: cell-based; conditions: LPS-stimulated RAW264.7 cells, read-out: Activity
# How it was run: (§1)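 RAW 264.7 cells plated at 10⁵ cells/well, pre-incubated 30 min with compound (1-25 µM), then LPS 250 ng/ml for 24 h. MTT added for 4 h at 37 °C; formazan dissolved in DMSO, absorbance read at 540 nm. Viability expressed relative to untreated controls. Triplicate wells, at least three independent experiments.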
# [2] = test system: RAW264.7; test: Antiinflammatory activity in mouse RAW264.7 cells assessed as inhibition of LPS-induced nitrite production treated 30 mins before LPS challenge measured after 24 hrs by Griess method; assay type: functional, cell-based
# How it was run: (§2)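 RAW 264.7 cells pre-incubated 30 min with compound (1, 2, 5, 10, 25 µM; range tested up to 50 µM), then LPS 250 ng/ml for 24 h. Medium nitrite measured by Griess reaction (sulfanilamide/naphthylethylenediamine in phosphoric acid, 10 min room temperature), read spectrophotometrically. IC50 is the concentration giving 50% inhibition of NO release. Three independent experiments in triplicate.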
# [3] = test system: RAW264.7; test: Antiinflammatory activity in mouse RAW264.7 cells assessed as inhibition of LPS-induced PGE2 production treated 30 mins before LPS challenge measured after 24 hrs by ELISA; assay type: functional, cell-based
# How it was run: (§3)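 RAW 264.7 macrophages pretreated 30 min with compound, then stimulated with LPS 250 ng/ml for 24 h. PGE2 in culture medium quantified in duplicate by EIA kit. IC50 is the concentration giving 50% inhibition of PGE2 release. Three independent experiments in triplicate.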
# [4] = test system: RAW264.7; test: Cytotoxicity against LPS-stimulated mouse RAW264.7 cells assessed as cell viability at 25 uM after 24 hrs by MTT assay; assay type: cell-based; conditions: raw264.7, 24 h; how it was run: as §1
# [5] = test system: RAW264.7; test: Cytotoxicity against LPS-stimulated mouse RAW264.7 cells assessed as cell viability at 10 uM after 24 hrs by MTT assay; assay type: cell-based; conditions: raw264.7, 24 h; how it was run: as §1
# [6] = test system: RAW264.7; test: Antiinflammatory activity in mouse RAW264.7 cells assessed as inhibition of LPS-induced PGE2 production at 25 uM treated 30 mins before LPS challenge measured after 24 hrs by ELISA; assay type: functional, cell-based; how it was run: as §3
# [7] = test system: Mus musculus; test: Antiinflammatory activity in Swiss mouse ear homogenates assessed as reduction of 12-O-tetradecanoylphorbol acetate-induced myeloperoxidase activity at 0.25 to 1 mg/ear administered topically measured after 4 hrs; assay type: functional, organism-based
# How it was run: (§4)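 TPA ([…]) applied to inner and outer surfaces of right ear of Swiss mice (20-25 g); test agent applied topically in acetone 30 min before TPA. Mice killed after 4 h; equal ear punches weighed, edema as right-over-left weight increase. MPO measured in saline homogenate supernatants (10,000g, 15 min, 4 °C) with tetramethylbenzidine substrate, pH 5.4 phosphate. Three independent experiments in triplicate.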
# [8] = test system: RAW264.7; test: Antiinflammatory activity in mouse RAW264.7 cells assessed as inhibition of LPS-induced nitrite production at 25 uM treated 30 mins before LPS challenge measured after 24 hrs by Griess method; assay type: functional, cell-based; how it was run: as §2
# [9] = test system: Mus musculus; test: Antiinflammatory activity in Swiss mouse assessed as reduction of 12-O-tetradecanoylphorbol acetate-induced ear swelling at 0.25 to 1 mg/ear administered topically measured after 4 hrs; assay type: functional, organism-based; how it was run: as §4
# [10] = test system: RAW264.7; test: Antiinflammatory activity in mouse RAW264.7 cells assessed as inhibition of LPS-induced nitrite production at 50 uM treated 30 mins before LPS challenge measured after 24 hrs by Griess method; assay type: functional, cell-based; how it was run: as §2
Structure (SMILES),IC50 [2],IC50 [3],Activity [7],"viability at 24 h, 1 µM [1]",inhibition [2],inhibition [3],Activity [4],Activity [5],inhibition [6],inhibition [8],Activity [9],inhibition [10]
C[C@H](CCO)CC[C@@]1(C)C2=C(CC[C@@H]1C)C(C)(C)CCC2,10 µM,25 µM,,75%,Dose-dependent effect,Dose-dependent effect,Toxic,,,,,
CC(=N)NCc1cccc(CN)c1,,,,,,,,,,,,Active
C[C@H](CC=O)CC[C@@H]1[C@@]2(C)CCCC(C)(C)[C@@H]2CC[C@@]1(C)O,> 50 µM,> 50 µM,,80%,,,,,,,,
C[C@H](CCO)CC[C@@H]1[C@@]2(C)CCCC(C)(C)[C@@H]2CC[C@@]1(C)O [LABDANEDIOL],15 µM,25 µM,,40%,Dose-dependent effect,Dose-dependent effect,,Toxic,,,,
C[C@H](CCOC(=O)c1ccc(Br)cc1)CC[C@@H]1[C@@]2(C)CCCC(C)(C)[C@@H]2CC[C@@]1(C)O,> 50 µM,> 50 µM,,80%,,,,,,,,
CC(=O)OCC[C@@H](C)CC[C@@H]1[C@@]2(C)CCCC(C)(C)[C@@H]2CC[C@@]1(C)O,15 µM,25 µM,,90%,Dose-dependent effect,Dose-dependent effect,,Non-toxic,,,,

# The next lines start with results.
IC50 [2],IC50 [3],Activity [7],Structure (SMILES),"viability at 24 h, 1 µM [1]",inhibition [2],inhibition [3],Activity [4],Activity [5],inhibition [6],inhibition [8],Activity [9],inhibition [10]
5 µM,10 µM,Active,COC(=O)C[C@@H](C)CC[C@@H]1[C@@]2(C)CCCC(C)(C)[C@@H]2CC[C@@]1(C)O [LABDANIC ACID METHYL ESTER],95%,Dose-dependent effect,Dose-dependent effect,,Non-toxic,Active,Active,Active,
15 µM,20 µM,,CC1=C(CC[C@H](C)CCO)[C@@]2(C)CCCC(C)(C)[C@@H]2CC1,75%,Dose-dependent effect,Dose-dependent effect,Toxic,,,,,
> 50 µM,> 50 µM,,CCCCCCCCCCCC(=O)OCC[C@@H](C)CC[C@@H]1[C@@]2(C)CCCC(C)(C)[C@@H]2CC[C@@]1(C)O,80%,,,,,,,,
> 50 µM,> 50 µM,,C[C@@H](CC[C@@H]1[C@@]2(C)CCCC(C)(C)[C@@H]2CC[C@@]1(C)O)CC(=O)O [LABDANIC ACID],80%,,,,,,,,
